Here are results for 14 compounds from ChEMBL document CHEMBL1153861, “Synthesis, optimization and structure-activity relationships of 3,5-disubstituted isoxazolines as new anti-tuberculosis agents” (2009).

The test system of assay [1] is Mycobacterium tuberculosis. Description: Antitubercular activity against Mycobacterium tuberculosis H37Rv. It counts as functional. Summed up:
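Broth microdilution against M. tuberculosis H37Rv; MIC read by visual inspection of growth.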

Assay [2] deals with Escherichia coli. Description: Antimicrobial activity against Escherichia coli. It is filed as functional, organism-based.
Assay [3] concerns Streptococcus pneumoniae. Description: Antimicrobial activity against Streptococcus pneumoniae. It is filed as functional, organism-based.
In assay [4] the test system is Staphylococcus aureus. As to the kind of experiment: Antimicrobial activity against Staphylococcus aureus. It is filed as functional, organism-based.

In brackets after ≈: the same amount, converted by molar mass. Activity calls are given as the source filed them. No cut-off for these calls is given here.

In assay [1], `CCCCOC(=O)N1CCN(c2ccc(C3CC(C(=O)OCC)=NO3)cc2)CC1` (stereo unspecified) yielded an MIC of 0.8 µg/mL (≈ 1.98 µM). The result in assay [2], in assay [3] and in assay [4] was inactive.

The compound `CCCNC(=O)C1=NOC(c2ccc(N3CCN(Cc4ccccc4)CC3)cc2)C1` (stereo unspecified) gave an MIC in assay [1] of 200 µg/mL (≈ 492 µM). The result in assay [2], in assay [3] and in assay [4] was inactive.

The compound `CCOC(=O)C1=NOC(c2ccc(N3CCCCC3)cc2)C1` (stereo unspecified) had an MIC in assay [1] of 6.25 µg/mL (≈ 20.7 µM). Moreover, the result in assay [2], in assay [3] and in assay [4] was inactive.

In turn, `CCOC(=O)C1=NOC(c2ccc(-c3ccc(OC)c(F)c3)cc2)C1` (stereo unspecified) gave an MIC in assay [1] of 3.12 µg/mL (≈ 9.1 µM). Also, the outcome in assay [2], in assay [3] and in assay [4] was inactive.

The compound `NCC1=NOC(c2ccc(N3CCOCC3)cc2)C1` (stereo unspecified) showed an MIC in assay [1] greater than 200 µg/mL. Moreover, the result in assay [2], in assay [3] and in assay [4] was inactive.

As to `CCOC(=O)C1=NOC(c2ccc(N3CCN(CC4CC4)CC3)cc2)C1` (stereo unspecified), the lowest concentration to inhibit growth in assay [1] (MIC) was 12.5 µg/mL (≈ 35 µM). Further, the outcome in assay [2], in assay [3] and in assay [4] was inactive.

In assay [1], `CC(=O)NCC1=NOC(c2ccc(N3CCOCC3)cc2)C1` (stereo unspecified) had an MIC greater than 200 µg/mL. For the same compound, the outcome in assay [2], in assay [3] and in assay [4] was inactive.

The compound `Cc1nnc(C2=NOC(c3ccc(N4CCN(Cc5ccccc5)CC4)cc3)C2)o1` (stereo unspecified) returned an MIC in assay [1] of 200 µg/mL (≈ 496 µM). Further, the result in assay [2], in assay [3] and in assay [4] was inactive.

`NNC(=O)C1=NOC(c2ccc(N3CCN(Cc4ccccc4)CC3)cc2)C1` (stereo unspecified) gave an MIC in assay [1] of 50 µg/mL (≈ 132 µM). Besides, the outcome in assay [2], in assay [3] and in assay [4] was inactive.

`CCOC(=O)C1=NOC(c2ccc(N3CCNCC3)cc2)C1` (stereo unspecified) yielded an MIC in assay [1] of 50 µg/mL (≈ 165 µM). Further, the outcome in assay [2], in assay [3] and in assay [4] was inactive.

`COC(=O)C1=NOC(c2ccc(N3CCN(Cc4ccccc4)CC3)cc2)C1` (stereo unspecified) yielded an MIC in assay [1] of 1.56 µg/mL (≈ 4.11 µM). The outcome in assay [2], in assay [3] and in assay [4] was inactive.

As to `C=CCOC(=O)N1CCN(c2ccc(C3CC(C(=O)OCC)=NO3)cc2)CC1` (stereo unspecified), inhibition of growth in assay [1] (MIC) required 0.8 µg/mL (≈ 2.06 µM). The outcome in assay [2], in assay [3] and in assay [4] was inactive.

For `CCCCCCNC(=O)N1CCN(c2ccc(C3CC(C(=O)O)=NO3)cc2)CC1` (stereo unspecified), the MIC in assay [1] is greater than 200 µg/mL. For the same compound, the outcome in assay [2], in assay [3] and in assay [4] was inactive.

Consider `CCOC(=O)C1=NOC(c2ccc(N3CCN(C(=O)OC)CC3)cc2)C1` (stereo unspecified), for which the minimum inhibitory concentration (MIC) in assay [1] came to 1.56 µg/mL (≈ 4.32 µM). Further, the result in assay [2], in assay [3] and in assay [4] was inactive.
